Our source for the Activity, Drug uptake and Ratio values is ChEMBL document CHEMBL1938298, “Synthesis and characterization of [¹²⁵I]2-iodo N-[(S)-{(S)-1-methylpiperidin-2-yl}(phenyl)methyl]3-trifluoromethyl-benzamide as novel imaging probe for glycine transporter 1” (Bioorg Med Chem, 2011).

Active and inactive are the calls of the source. No cut-off for these calls is given here.

In data set [1] the target is T1, Sodium- and chloride-dependent glycine transporter 1 (Rattus norvegicus) (UniProt P28572).
T1 sequence (whole entry): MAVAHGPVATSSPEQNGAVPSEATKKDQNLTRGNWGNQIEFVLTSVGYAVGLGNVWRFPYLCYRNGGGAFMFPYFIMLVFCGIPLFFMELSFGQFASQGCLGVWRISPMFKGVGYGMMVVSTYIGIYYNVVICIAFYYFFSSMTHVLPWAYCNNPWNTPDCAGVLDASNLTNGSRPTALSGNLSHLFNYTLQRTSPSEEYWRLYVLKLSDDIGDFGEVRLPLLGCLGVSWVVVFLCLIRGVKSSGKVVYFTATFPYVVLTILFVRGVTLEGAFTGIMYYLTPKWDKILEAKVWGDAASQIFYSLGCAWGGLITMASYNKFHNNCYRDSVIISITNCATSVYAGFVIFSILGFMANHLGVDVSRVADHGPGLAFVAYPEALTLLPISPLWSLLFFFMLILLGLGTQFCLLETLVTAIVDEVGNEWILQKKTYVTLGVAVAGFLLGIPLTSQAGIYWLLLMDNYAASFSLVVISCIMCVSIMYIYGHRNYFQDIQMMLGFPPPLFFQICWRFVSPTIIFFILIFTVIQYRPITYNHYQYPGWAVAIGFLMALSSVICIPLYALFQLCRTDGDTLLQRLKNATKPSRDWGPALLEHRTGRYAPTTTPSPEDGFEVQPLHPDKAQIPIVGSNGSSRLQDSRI
Description: Binding affinity to GlyT1 in rat brain striatum at 0.03 to 0.04 nM preincubated for 20 mins in binding buffer before compound addition measured after 30 mins by autoradiography in presence of 0.01 mM NMDA receptor glycine site antagonist L-701,324 relative to control. It counts as tissue-based. Conditions: tested as the 125I-labelled form.

Data set [2] has as its system Mus musculus. Description: In vivo binding affinity to GlyT1 in ddY mouse brain cerebellum at 33.3 kBq, iv after 30 mins in presence of SSR504734 2 mg/kg, iv administered 15 mins prior to compound administration relative to control. It counts as functional, organism-based. More on the design: dose 2 mg/kg. Particulars: tested as the 125I-labelled form. Summed up:
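Blocking study in male ddY mice (6 weeks, 30–35 g). The blocker (2 mg/kg in 30% DMSO/saline) was injected i.v. 15 min before about 33.3 kBq [125I]tracer i.v.; mice were killed at 30 or 60 min. Brains were divided into cortex, corpus callosum, hippocampus, thalamus, midbrain, medulla and cerebellum, weighed and gamma-counted as % dose/g. Values are mean ± SD, n = 5–6, compared to control by Kruskal–Wallis with Dunn's post-test.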

Data set [3] has as its target T1, Sodium- and chloride-dependent glycine transporter 1 (Rattus norvegicus). The experiment in a line: Binding affinity to GlyT1 in rat brain medullary region at 0.03 to 0.04 nM preincubated for 20 mins in binding buffer before compound addition measured after 30 mins by autoradiography in presence of 0.01 mM GlyT2 inhibitor ORG25543 relative to control. It counts as tissue-based. Conditions: tested as the 125I-labelled form. A digest of the protocol: (§1)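 Rat brain sagittal sections (20 µm) preincubated 20 min at 25 °C in Tris-HCl buffer pH 7.5 (NaCl, KCl, MgCl2, CaCl2), then 30 min at 25 °C with [125I] tracer (100 kBq, 0.03–0.04 nM) plus competitor (10 µM; glycine 1 or 10 mM). Cold washes, imaging plate 3 days, ROI PSL minus background per mm². % control from ≥triplicate slices, three rats.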

The target is the same in data set [4]. Description: Binding affinity to GlyT1 in rat brain hippocampus at 0.03 to 0.04 nM preincubated for 20 mins in binding buffer before compound addition measured after 30 mins by autoradiography in presence of 0.01 mM GlyT1 inhibitor SSR504734 relative to control. The format is tissue-based. Conditions: tested as the 125I-labelled form. Summed up: as §1
Data set [5] has the same target. Description: Binding affinity to GlyT1 in rat brain hippocampus at 0.03 to 0.04 nM preincubated for 20 mins in binding buffer before compound addition measured after 30 mins by autoradiography in presence of GlyT1 inhibitor N-Me-SSR504734 relative to control. The format is tissue-based. Particulars: tested as the 125I-labelled form. Summed up: as §1
Data set [6] shares this target. Description: Binding affinity to GlyT1 in rat brain cerebellum at 0.03 to 0.04 nM preincubated for 20 mins in binding buffer before compound addition measured after 30 mins by autoradiography in presence of 0.01 mM GlyT2 inhibitor ORG25543 relative to control. The format is tissue-based. Particulars: tested as the 125I-labelled form. Summed up:
as §1

Data set [7] shares this target. The experiment in a line: Binding affinity to GlyT1 in rat brain medullary region at 0.03 to 0.04 nM preincubated for 20 mins in binding buffer before compound addition measured after 30 mins by autoradiography relative to control. The format is tissue-based. Conditions: tested as the 125I-labelled form. A digest of the protocol: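 Rat brain sagittal sections (20 µm), 20 min preincubation at 25 °C in Tris-HCl pH 7.5 binding buffer, then [125I] tracer (100 kBq, 0.03–0.04 nM) for 30 min at 25 °C. Nonspecific binding taken with 10 µM unlabeled ligand. Imaging-plate read-out as (PSL−BG)/mm². Mean ± SD, n = 4–5 from at least three rats; Mann–Whitney U-test.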

For data set [8] the target is unchanged. The experiment in a line: Binding affinity to GlyT1 in rat brain cerebral cortex at 0.03 to 0.04 nM preincubated for 20 mins in binding buffer before compound addition measured after 30 mins by autoradiography in presence of GlyT1 inhibitor N-Me-SSR504734 relative to control. It counts as tissue-based. Particulars: tested as the 125I-labelled form. A digest of the protocol: as §1

For data set [9] the target is unchanged. Description: Binding affinity to GlyT1 in rat brain cerebral cortex at 0.03 to 0.04 nM preincubated for 20 mins in binding buffer before compound addition measured after 30 mins by autoradiography in presence of 1 mM GlyT1 substrate glycine relative to control. The format is tissue-based. Particulars: tested as the 125I-labelled form. Summed up: as §1
For data set [10] the target is unchanged. Description: Binding affinity to GlyT1 in rat brain corpus callosum at 0.03 to 0.04 nM preincubated for 20 mins in binding buffer before compound addition measured after 30 mins by autoradiography in presence of GlyT1 inhibitor N-Me-SSR504734 relative to control. The format is tissue-based. Particulars: tested as the 125I-labelled form. A digest of the protocol:
as §1

Another data set relates to Intestine. The experiment in a line: Drug uptake in ddY mouse intestine at 11.1 kBq, iv after 0.5 min by gamma counting. Particulars: in vivo. The format is ADME, organism-based. Summed up: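 Male ddY mice (6 weeks, 30–35 g) received about 11.1 kBq [125I]tracer in 0.1 mL i.v. via tail vein. Killed at set times, organs dissected and weighed, radioactivity gamma counted. Reported as % injected dose/g tissue, mean ± SD, n = 5–6.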

The test system of data set [11] is Mus musculus. The experiment in a line: In vivo binding affinity to GlyT1 in ddY mouse brain medullary region at 33.3 kBq, iv after 60 mins in presence of nonradioactive compound 2 mg/kg, iv administered 15 mins prior to compound administration relative to control. It counts as functional, Medulla of organ.
Data set [12] has as its system Mus musculus. The experiment in a line: In vivo binding affinity to GlyT1 in ddY mouse brain midbrain at 33.3 kBq, iv after 30 mins in presence of N-Me-SSR504734 2 mg/kg, iv administered 15 mins prior to compound administration relative to control. It counts as functional.
In another data set the test system is Nucleic Acid. Description: Ratio of drug level in brain to blood in ddY mouse at 11.1 kBq, iv after 5 min by gamma counting. It counts as ADME, organism-based.
Another data set relates to Pancreas. The experiment in a line: Drug uptake in ddY mouse pancreas at 11.1 kBq, iv after 5 min by gamma counting. Conditions: in vivo. It counts as ADME, organism-based. A digest of the protocol: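 Male ddY mice (6 weeks, 30–35 g) were given about 11.1 kBq of [125I]tracer in 0.1 mL i.v. via the tail vein. At each time point the animals were killed and organs dissected, weighed and gamma-counted. Uptake is expressed as % injected dose per gram of tissue, mean ± SD, n = 5–6.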

Turning to `CN1CCCC[C@H]1[C@@H](NC(=O)c1cccc(C(F)(F)F)c1I)c1ccccc1`, the Activity in data set [1] worked out at 96.8%; in [3] it was 91.4%; in data set [4], 46.3%; in data set [5], 45.8%; in data set [6] it was 124%; in data set [8], 37.5%. Also, the Activity is 89.6% in data set [9] and 20.2% in [10]. In addition, the result in the data set with Mus musculus [2] was inactive. For the same compound, the result in [7] was Active.

For `CN1CCCC[C@H]1[C@@H](NC(=O)c1cccc(C(F)(F)F)c1[125I])c1ccccc1`, the Drug uptake with Intestine amounted to 0.81 % ID/g; with Pancreas it was 6.4 % ID/g. In addition, the Activity is recorded as 52% in the data set on Mus musculus [11] and 55% in the data set with Mus musculus [12]. For the same compound, the Ratio in the data set with Nucleic Acid turned out to be 1.57.
